Values after ≈ are worked out from the molar mass of the structure shown.
How the values were obtained:
[1] = Ratio of drug level in brain to plasma in Sprague-Dawley rat; format: ADME, cell-free; conditions: for Kp: Sprague-Dawley, brain and plasma, read-out: BPR
In short: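 Total brain-to-plasma ratio from in vivo Sprague-Dawley rat samples, compound given as 4 h constant-rate i.v. infusion to steady state.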

[2] = Ratio of unbound fraction in brain to plasma in Sprague-Dawley rat; format: ADME, cell-free
In short: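 Steady-state total brain/plasma ratio in Sprague-Dawley rats after 4 h constant-rate i.v. infusion, corrected by unbound fraction in brain (rat brain slices) and in plasma (equilibrium dialysis).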

Caco-2 = assay: (§1) Apparent permeability from apical to basolateral side in human Caco2 cells at pH 7.4; format: ADME, cell-based; conditions: Caco-2, pH 7.4
In short: (§2)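 Caco-2 monolayers at pH 7.4, apparent permeability measured for apical-to-basolateral transport.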

Cannabinoid receptor 2 = Cannabinoid receptor 2 (Homo sapiens, UniProt P34972); assay: Displacement of [3H]-CP55,940 from human CB2 receptor expressed in Sf9 cell membranes by scintillation counting analysis
Cannabinoid receptor 2, sequence (P34972 whole entry): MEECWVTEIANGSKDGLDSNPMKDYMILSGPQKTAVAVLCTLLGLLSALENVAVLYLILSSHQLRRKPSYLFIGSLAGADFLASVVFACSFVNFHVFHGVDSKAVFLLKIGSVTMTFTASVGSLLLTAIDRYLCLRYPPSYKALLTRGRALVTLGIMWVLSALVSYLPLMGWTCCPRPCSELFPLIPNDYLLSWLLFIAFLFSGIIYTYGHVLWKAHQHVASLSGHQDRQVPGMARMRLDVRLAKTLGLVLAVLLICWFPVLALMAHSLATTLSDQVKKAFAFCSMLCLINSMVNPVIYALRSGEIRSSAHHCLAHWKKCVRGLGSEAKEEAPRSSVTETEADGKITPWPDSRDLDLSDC
In short: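 Membranes from Sf9 cells expressing cloned hCB2 (baculovirus) in 50 mM Tris, 2.5 mM EDTA, 5 mM MgCl2, 0.5 mg/mL fatty-acid-free BSA, pH 7.4. 60 min at rt, GF/B filtration, scintillation counting. 10-point curves; IC50 mean of three independent experiments.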

Cannabinoid receptor 1 [3] = molecular target: T1, Cannabinoid receptor 1 (Homo sapiens, UniProt P21554); assay: Displacement of [3H]-CP55,940 from human CB1 receptor expressed in HEK293S cell membranes by scintillation counting analysis
T1 sequence (P21554 whole entry): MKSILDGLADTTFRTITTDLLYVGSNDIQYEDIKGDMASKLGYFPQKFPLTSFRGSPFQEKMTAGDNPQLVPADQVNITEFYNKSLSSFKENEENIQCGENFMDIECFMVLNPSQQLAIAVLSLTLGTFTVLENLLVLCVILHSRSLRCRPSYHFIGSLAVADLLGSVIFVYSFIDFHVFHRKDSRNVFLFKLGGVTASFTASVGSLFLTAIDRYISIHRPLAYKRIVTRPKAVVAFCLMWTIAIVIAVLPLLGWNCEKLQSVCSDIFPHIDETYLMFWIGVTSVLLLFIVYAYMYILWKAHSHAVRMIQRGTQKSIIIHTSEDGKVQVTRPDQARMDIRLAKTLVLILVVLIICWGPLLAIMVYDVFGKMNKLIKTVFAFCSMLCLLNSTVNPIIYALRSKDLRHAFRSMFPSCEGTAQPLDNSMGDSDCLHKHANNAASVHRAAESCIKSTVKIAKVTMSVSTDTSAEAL

Cannabinoid receptor 1 [4] = molecular target: T1, Cannabinoid receptor 1; assay: Agonist activity at human CB1 receptor expressed in HEK293S cell membranes after 1 hr by GTPgamma[35S] binding assay
[5] = Solubility of the compound in Hank's balanced saline solution at pH 7.4 after 24 hrs by HPLC analysis; format: physicochemical
In short: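 Compound in DMSO added to Hanks balanced saline solution pH 7.4, shaken 24 h.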

[6] = molecular target: Voltage-gated inwardly rectifying potassium channel KCNH2 (Homo sapiens, UniProt Q12809); assay: Inhibition of human ERG expressed in CHO cells by patch clamp assay; format: cell-based
Voltage-gated inwardly rectifying potassium channel KCNH2, sequence (Q12809 whole entry): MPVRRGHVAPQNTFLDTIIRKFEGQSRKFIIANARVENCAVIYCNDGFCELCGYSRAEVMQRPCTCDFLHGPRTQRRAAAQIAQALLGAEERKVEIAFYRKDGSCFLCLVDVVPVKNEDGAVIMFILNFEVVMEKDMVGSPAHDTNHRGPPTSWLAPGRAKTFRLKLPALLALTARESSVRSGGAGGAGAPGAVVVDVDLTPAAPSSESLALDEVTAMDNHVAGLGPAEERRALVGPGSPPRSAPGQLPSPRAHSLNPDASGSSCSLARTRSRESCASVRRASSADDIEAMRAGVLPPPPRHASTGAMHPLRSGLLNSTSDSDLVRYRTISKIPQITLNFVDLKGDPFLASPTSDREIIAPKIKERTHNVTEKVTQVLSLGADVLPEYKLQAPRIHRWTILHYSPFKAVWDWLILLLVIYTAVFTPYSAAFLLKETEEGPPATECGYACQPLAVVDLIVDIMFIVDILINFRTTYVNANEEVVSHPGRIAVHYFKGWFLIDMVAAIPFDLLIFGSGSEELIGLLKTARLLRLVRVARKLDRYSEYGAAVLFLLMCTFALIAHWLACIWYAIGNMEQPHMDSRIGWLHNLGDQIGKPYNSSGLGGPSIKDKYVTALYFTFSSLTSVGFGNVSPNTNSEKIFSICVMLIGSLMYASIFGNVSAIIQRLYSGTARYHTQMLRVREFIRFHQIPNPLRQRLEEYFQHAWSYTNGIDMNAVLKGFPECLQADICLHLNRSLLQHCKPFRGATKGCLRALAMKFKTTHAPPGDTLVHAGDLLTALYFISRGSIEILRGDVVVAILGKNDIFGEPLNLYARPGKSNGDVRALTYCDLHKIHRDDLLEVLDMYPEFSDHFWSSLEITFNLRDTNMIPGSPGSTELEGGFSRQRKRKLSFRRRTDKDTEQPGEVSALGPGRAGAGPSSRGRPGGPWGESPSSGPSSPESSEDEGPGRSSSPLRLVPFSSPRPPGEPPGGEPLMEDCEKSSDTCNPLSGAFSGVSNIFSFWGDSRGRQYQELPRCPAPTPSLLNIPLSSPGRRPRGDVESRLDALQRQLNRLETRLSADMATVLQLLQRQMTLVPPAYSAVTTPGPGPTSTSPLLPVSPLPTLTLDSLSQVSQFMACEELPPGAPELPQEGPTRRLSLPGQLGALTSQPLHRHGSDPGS
In short: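 Patch clamp (IonWorks) in CHO cells expressing hERG.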

[7] = Clearance in Sprague-Dawley rat at 2 umol/kg, iv; format: ADME, organism-based; conditions: in vivo
In short: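 Sprague-Dawley rats given 2 µmol/kg i.v.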

[8] = Oral bioavailability in Sprague-Dawley rat at 10 umol/kg; format: ADME, organism-based; conditions: in vivo
In short: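 Sprague-Dawley rats given 10 µmol/kg p.o., with i.v. reference dose of 2 µmol/kg.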

Cytochrome P450 2C9 = Cytochrome P450 2C9 (Homo sapiens, UniProt P11712); assay: Inhibition of human recombinant CYP2C9 expressed in Escherichia coli cells; format: ADME
Cytochrome P450 2C9, sequence (P11712 whole entry): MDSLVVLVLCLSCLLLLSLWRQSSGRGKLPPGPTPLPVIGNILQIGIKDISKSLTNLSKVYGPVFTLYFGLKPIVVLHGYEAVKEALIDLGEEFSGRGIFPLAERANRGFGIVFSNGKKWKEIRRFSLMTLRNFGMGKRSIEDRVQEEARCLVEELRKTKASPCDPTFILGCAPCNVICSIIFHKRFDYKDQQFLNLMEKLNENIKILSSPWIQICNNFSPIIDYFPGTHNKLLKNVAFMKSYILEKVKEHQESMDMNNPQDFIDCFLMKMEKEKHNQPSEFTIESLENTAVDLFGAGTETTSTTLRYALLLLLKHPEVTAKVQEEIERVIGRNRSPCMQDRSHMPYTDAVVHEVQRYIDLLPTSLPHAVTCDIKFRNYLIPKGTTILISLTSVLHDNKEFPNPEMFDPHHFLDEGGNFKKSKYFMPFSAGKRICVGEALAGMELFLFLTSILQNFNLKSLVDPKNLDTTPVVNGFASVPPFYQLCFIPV

Cytochrome P450 3A4 = Cytochrome P450 3A4 (Homo sapiens, UniProt P08684); assay: Inhibition of human recombinant CYP3A4 expressed in Escherichia coli cells; format: ADME
Cytochrome P450 3A4, sequence (P08684 whole entry): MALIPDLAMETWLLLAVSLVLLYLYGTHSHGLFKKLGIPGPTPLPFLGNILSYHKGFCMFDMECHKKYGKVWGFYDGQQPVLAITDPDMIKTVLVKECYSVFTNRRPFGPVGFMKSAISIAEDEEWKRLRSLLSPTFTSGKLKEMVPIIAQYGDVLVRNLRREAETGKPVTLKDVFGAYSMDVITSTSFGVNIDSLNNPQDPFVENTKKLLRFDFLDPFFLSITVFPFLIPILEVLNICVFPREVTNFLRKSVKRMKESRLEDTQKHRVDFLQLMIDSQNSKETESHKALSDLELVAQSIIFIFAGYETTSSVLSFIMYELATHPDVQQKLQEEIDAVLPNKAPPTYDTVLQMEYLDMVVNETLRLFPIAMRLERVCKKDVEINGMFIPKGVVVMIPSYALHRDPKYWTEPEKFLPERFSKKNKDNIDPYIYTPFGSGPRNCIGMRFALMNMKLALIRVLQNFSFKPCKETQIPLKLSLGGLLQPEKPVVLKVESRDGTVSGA

[9] = Lipophilicity, log D of the compound; conditions: octanol/water
Cannabinoid receptor 1 [10] = molecular target: T1, Cannabinoid receptor 1; assay: Agonist activity at human CB1 receptor expressed in HEK293S cell membranes after 1 hr by GTPgamma[35S] binding assay relative to WIN 55,212-2
In short: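 HEK293S membranes with cloned human CB1 (5 µg protein/well) in Hepes buffer pH 7.4, 100 mM NaCl, 5 mM MgCl2, 1 mM EDTA, 0.1% BSA, 15 µM GDP final. GTPγ[35S] added to start, 1 h at rt, filtered, counted. Basal from 8 wells; maximum from 8 wells with 10 µM reference agonist. Emax expressed as % of that reference. 10-point curves; mean of three experiments.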

[11] = Agonist activity at dog CB1 receptor expressed in HEK293S cell membranes after 1 hr by GTPgamma[35S] binding assay; set-up: species or system Canis lupus familiaris
In short: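 Dog CB1 stably expressed in HEK293S membranes, handled as for human CB1: Hepes buffer pH 7.4 with 100 mM NaCl, 5 mM MgCl2, 1 mM EDTA, 0.1% BSA, 15 µM GDP (final); 5 µg protein/well; GTPγ[35S] tracer; 1 h at rt; filtration and scintillation counting; 10-point curves; mean of three independent experiments.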

[12] = as §1; format: ADME, cell-based; conditions: Caco-2, pH 7.4; in short: as §2
Canis familiaris [13] = species: Canis familiaris; assay: Safety index, ratio of plasma concentration inducing CNS side effect to plasma concentration causing 50% inhibition of transient lower esophageal sphincter relaxations in dog; format: functional, Canis lupus familiaris
Canis familiaris [14] = assay: Inhibition of transient lower esophageal sphincter relaxations in iv dosed dog; format: functional, organism-based; conditions: Canis lupus familiaris
In short: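 Dogs fitted via esophagostomy with a water-perfused Dentsleeve assembly recording gastric, LES and esophageal pressures. I.v. bolus 10 min before start; TLESRs counted over 45 min. TLESR: LES pressure falls >1 mmHg/s to <2 mmHg above gastric, lasting >1 s, no swallow <2 s before. Each dog its own control against five prior control runs; mean ± S.E.M.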

Canis familiaris [15] = assay: Inhibition of transient lower esophageal sphincter relaxations in dog at 0.4 umol/kg, iv measured after 30 mins; format: functional; conditions: Canis lupus familiaris, 0.5 h
Canis familiaris [16] = assay: Inhibition of transient lower esophageal sphincter relaxations in dog at 0.2 umol/kg, iv measured after 30 mins; format: functional; conditions: Canis lupus familiaris, 0.5 h
Canis familiaris [17] = assay: Inhibition of transient lower esophageal sphincter relaxations in dog at 0.1 umol/kg, iv measured after 30 mins; format: functional; conditions: Canis lupus familiaris, 0.5 h
Canis familiaris [18] = assay: Inhibition of transient lower esophageal sphincter relaxations in dog at 0.05 umol/kg, iv measured after 30 mins; format: functional; conditions: Canis lupus familiaris, 0.5 h
Canis familiaris [19] = assay: Inhibition of transient lower esophageal sphincter relaxations in intragastrically dosed dog; format: functional, organism-based; conditions: Canis lupus familiaris
In short: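 Dogs with esophagostomy and water-perfused Dentsleeve manometry (gastric, LES, esophageal pressures). Dosed intragastrically 30 min before start; TLESRs counted over 45 min. TLESR: LES pressure falls >1 mmHg/s to <2 mmHg above gastric, lasting >1 s, no swallow within 2 s before. Each dog its own control against five prior control runs; mean ± S.E.M.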

Canis familiaris [20] = assay: Inhibition of transient lower esophageal sphincter relaxations in dog at 2 umol/kg dosed intragastrically measured after 10 mins; format: functional; conditions: Canis lupus familiaris, po
Canis familiaris [21] = assay: Inhibition of transient lower esophageal sphincter relaxations in dog at 1 umol/kg dosed measured after 10 mins; format: functional; conditions: Canis lupus familiaris

Row | Compound | BPR [2] | IC50 (Cannabinoid receptor 2) | IC50 (Cannabinoid receptor 1 [3]) | EC50 (Cannabinoid receptor 1 [4]) | logD [9] | Emax (Cannabinoid receptor 1 [10]) | Kp [1] | Papp A→B [12] | also measured
1 | C[S+]([O-])Cc1ccc(C(=O)Nc2nccnc2C(=O)NCC2CCC2)c2ccccc12 (stereo in doubt; 18f) | 0.03 | 300 nM | 47 nM | 120 nM | – | – | – | – | BPR ([1]; brain): 0.022; Papp (Caco-2): 20 ×10⁻⁶ cm/s; solubility at 24 h [5]: 87 µM (≈ 38 µg/mL); IC50 [6]: 17000 nM; clearance [7]: 26 mL/min/kg; bioavailability [8]: 52%; IC50 (Cytochrome P450 2C9): > 20000 nM; IC50 (Cytochrome P450 3A4): > 20000 nM
2 | O=C(NCC1CCC1)c1nc(OCCO)ccc1NC(=O)c1ccnc2ccccc12 | – | 2500 nM | 73000 nM | 120 nM | 4 | 51% | – | – | –
3 | COc1ccc(NC(=O)c2ccnc3ccccc23)c(C(=O)NCC2CCC2)n1 | – | 100 nM | 15000 nM | 16 nM | 5.9 | 51% | – | – | –
4 | O=C(NCC1CCCCC1)c1cc(Cl)ccc1NC(=O)c1cccc2ccccc12 | – | 1800 nM | 160 nM | 260 nM | 7.8 | 77% | – | – | –
5 | O=C(NCC1CCOCC1)c1nc(OS(=O)(=O)CCC(F)(F)F)ccc1NC(=O)c1ccc(Cn2ccnn2)c2ccccc12 | 0.015 | > 10000 nM | 14 nM | 11 nM | 4.8 | 110% | 0.016 | 21 ×10⁻⁶ cm/s | EC50 [11]: 19 nM; TI (Canis familiaris [13]): 10; inhibition (Canis familiaris [14]): Dose-dependent effect; inhibition in vivo at 0.4 µmol/kg (Canis familiaris [15]): 58.4%; inhibition in vivo at 0.2 µmol/kg (Canis familiaris [16]): 33.5%; inhibition in vivo at 0.1 µmol/kg (Canis familiaris [17]): 28.6%
6 | COc1ccc(NC(=O)c2ccc(C[S+](C)[O-])c3ccccc23)c(C(=O)NCC2CCOCC2)n1 (stereo unspecified) | 0.026 | > 690 nM | 15 nM | 13 nM | 3.4 | 79% | 0.031 | 35 ×10⁻⁶ cm/s | EC50 [11]: 16 nM; inhibition (Canis familiaris [14]): Dose-dependent effect; solubility at 24 h [5]: 93 µM (≈ 46.1 µg/mL); IC50 [6]: > 32000 nM; clearance [7]: 17 mL/min/kg; bioavailability [8]: 21%; IC50 (Cytochrome P450 2C9): 1600 nM; IC50 (Cytochrome P450 3A4): 8800 nM; inhibition in vivo at 0.05 µmol/kg (Canis familiaris [18]): 38.6%; inhibition in vivo at 0.1 µmol/kg (Canis familiaris [17]): 62.2%
7 | O=C(NCC1CCC1)c1ncccc1NC(=O)c1ccc(Cn2cccn2)c2ccccc12 | – | 69 nM | 13000 nM | 23 nM | 6.2 | 93% | – | – | –
8 | COc1ccc(NC(=O)c2ccc(Cn3ccnn3)c3ccccc23)c(C(=O)NCC2CCC2)n1 | 0.093 | – | 0.97 nM | 1.3 nM | 5.7 | 54% | 0.31 | 0.96 ×10⁻⁶ cm/s | –
9 | C[S+]([O-])Cc1ccc(C(=O)Nc2ccc(OCCOCCO)nc2C(=O)NCC2CCC2)c2ccccc12 (stereo unspecified) | 0.023 | 500 nM | 7.2 nM | 5.1 nM | 3.2 | 120% | 0.02 | 26 ×10⁻⁶ cm/s | EC50 [11]: 3 nM; IC50 (Cytochrome P450 2C9): 6700 nM; IC50 (Cytochrome P450 3A4): 5500 nM; inhibition (Canis familiaris [19]): Dose-dependent effect; inhibition in vivo at 2 µmol/kg (Canis familiaris [20]): 31.7%; inhibition in vivo at 1 µmol/kg (Canis familiaris [21]): 5.9%
10 | C[S@@+]([O-])Cc1ccc(C(=O)Nc2cccnc2C(=O)NCC2CCOCC2)c2ccccc12 | 0.03 | – | 21 nM | 31 nM | 2.9 | 100% | 0.031 | 26 ×10⁻⁶ cm/s | –
11 | O=C(NCC1CCCCC1)c1ncccc1NC(=O)c1cccc2ccccc12 | – | 110 nM | 10 nM | 24 nM | 8.1 | 110% | – | – | –
12 | O=C(NCC1CCC1)c1ncccc1NC(=O)c1ccc(Cn2ccnn2)c2ccccc12 | – | 65 nM | 710 nM | 1.4 nM | 5.3 | 110% | – | – | –
13 | C[S+]([O-])Cc1ccc(C(=O)Nc2nccnc2C(=O)NCC2CCC2)c2ccccc12 (single isomer, unassigned) | 0.011 | – | 37 nM | 32 nM | 2.7 | – | 0.02 | – | Papp (Caco-2): 9 ×10⁻⁶ cm/s
14 | O=C(NCC1CCOCC1)c1ncccc1NC(=O)c1cccc2ccccc12 | – | 260 nM | 31 nM | 81 nM | 5.1 | 110% | 3 | – | –
15 | C[S@+]([O-])Cc1ccc(C(=O)Nc2cccnc2C(=O)NCC2CCOCC2)c2ccccc12 | – | – | 600 nM | – | 2.9 | – | – | 0.61 ×10⁻⁶ cm/s | –
16 | C[S+]([O-])Cc1ccc(C(=O)Nc2cccnc2C(=O)NCC2CCOCC2)c2ccccc12 (stereo unspecified) | 0.01 | 2500 nM | 49 nM | 87 nM | 2.8 | 110% | 0.018 | 23 ×10⁻⁶ cm/s | solubility at 24 h [5]: 79 µM (≈ 36.8 µg/mL); IC50 [6]: > 32000 nM; clearance [7]: 14 mL/min/kg; bioavailability [8]: 31%; IC50 (Cytochrome P450 2C9): 19000 nM; IC50 (Cytochrome P450 3A4): > 20000 nM
